For series [1], the target named is T1, 4,4'-diapophytoene desaturase (4,4'-diaponeurosporene-forming) (Staphylococcus aureus (strain Newman)) (UniProt O07855).
T1 sequence (whole entry): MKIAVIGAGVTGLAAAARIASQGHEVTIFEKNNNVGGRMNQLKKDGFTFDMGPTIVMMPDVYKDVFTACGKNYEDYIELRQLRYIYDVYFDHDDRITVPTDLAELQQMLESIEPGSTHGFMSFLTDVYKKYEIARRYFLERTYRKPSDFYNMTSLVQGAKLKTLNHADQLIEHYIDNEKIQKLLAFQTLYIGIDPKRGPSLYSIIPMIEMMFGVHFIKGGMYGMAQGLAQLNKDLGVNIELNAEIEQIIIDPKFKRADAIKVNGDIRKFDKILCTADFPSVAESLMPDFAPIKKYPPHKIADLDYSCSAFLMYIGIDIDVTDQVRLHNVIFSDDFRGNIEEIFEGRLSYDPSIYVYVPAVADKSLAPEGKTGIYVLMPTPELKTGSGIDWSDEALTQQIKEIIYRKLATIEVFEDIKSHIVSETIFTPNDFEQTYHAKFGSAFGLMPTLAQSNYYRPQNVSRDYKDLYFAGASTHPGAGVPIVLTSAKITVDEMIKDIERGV
As to the kind of experiment: Inhibition of CrtN in methicillin-resistant Staphylococcus aureus USA300 LAC assessed as bacterial survival at 1 uM after 24 hrs by H2O2 killing assay (reference value: 29.67%).

The target of series [2] is T2, 4,4'-diapophytoene desaturase (4,4'-diaponeurosporene-forming) (Staphylococcus aureus (strain Newman), UniProt O07855).
T2 sequence (O07855 whole entry): T1 sequence (whole entry)
The series is described as follows: Inhibition of Staphylococcus aureus Newman 6His-tagged CrtN expressed in Escherichia coli BL21(DE3) assessed as 4,4'-diapophytoene accumulation.

Series [3] has as its system Staphylococcus aureus. The series is described as follows: Inhibition of pigmentation in wild type Staphylococcus aureus Newman after 48 hrs by spectrophotometric method. The format is functional, organism-based. A digest of the protocol: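 S. aureus Newman was grown in TSB 48 h at 37 °C with a concentration series of compound in DMSO, in duplicate. Controls were a DMSO vehicle and a nonpigmented CrtN mutant. Cells were washed twice in 0.01 M PBS and pigment extracted in methanol. A450 was measured and IC50 derived by curve fitting.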

The target of series [4] is T3, 4,4'-diapophytoene desaturase (4,4'-diaponeurosporene-forming) (Staphylococcus aureus (strain Mu50 / ATCC 700699)) (UniProt Q99R76).
T3 sequence (whole entry): T1 sequence (whole entry)
The series is described as follows: Inhibition of CrtN in vancomycin-intermediate methicillin-resistant Staphylococcus aureus Mu50 assessed as bacterial survival after 6 hrs by human whole blood killing assay (reference value: 8.66%). To be noted: Staphylococcus aureus subsp. aureus Mu50. The procedure, abridged: (§1)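 Overnight cultures spun, resuspended in sterile PBS at 1 × 10⁷ CFU/mL, then mixed 1:10 with fresh whole blood from healthy human volunteers (final 1 × 10⁶ CFU/mL). Incubated 6 h at 37 °C; surviving CFU counted by plating dilutions on TSA. Two independent experiments.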

Series [5] deals with Staphylococcus aureus. The series is described as follows: Growth inhibition of methicillin/linezolid-resistant Staphylococcus aureus NRS271 at 0.2 mM incubated for overnight. Type of series: functional, organism-based. The procedure, abridged:
(§2)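 Overnight cultures washed in PBS and diluted in TSB to OD600 ~1.0. Inoculated to a final OD600 of about 0.05 into TSB containing compound (0.2 or 0.05 mM, from a 20 mM DMSO stock) or DMSO growth control, overlaid with paraffin wax. OD600 read every 30 min during overnight incubation at 37 °C.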

The target in series [6] is T3, 4,4'-diapophytoene desaturase (4,4'-diaponeurosporene-forming) (Staphylococcus aureus (strain Mu50 / ATCC 700699)). As to the kind of experiment: Inhibition of CrtN in vancomycin-intermediate methicillin-resistant Staphylococcus aureus Mu50 assessed as bacterial survival at 1 uM after 24 hrs by H2O2 killing assay (reference value: 23.33%). The following applies: Staphylococcus aureus subsp. aureus Mu50.

Series [7] deals with Staphylococcus aureus. The series is described as follows: Growth inhibition of wild type Staphylococcus aureus Newman at 0.2 mM incubated for overnight. Type of series: functional, organism-based. A digest of the protocol:
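A 20 mM DMSO stock was diluted in TSB to 0.2 mM final, with a DMSO growth control. Dilutions were overlaid with paraffin and held 4 h at 37 °C. Overnight cultures were PBS-washed and added to a final OD600 ≈ 0.05. Plates were incubated overnight at 37 °C with OD600 read every 30 min.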

The subject of series [8] is Staphylococcus aureus. The series is described as follows: Antibacterial activity against wild type Staphylococcus aureus Newman infected in BALB/c mouse assessed as decrease in bacterial load in mouse liver at 0.4 mg, ip bid administered 4.5 days […] bacterial infection measured after 90 hrs relative to control. The format is functional. The procedure, abridged:
(§3)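 Female BALB/c mice, 6-8 weeks old, infected retro-orbitally with 2.2 × 10⁷ CFU S. aureus Newman. Intraperitoneal dosing in 12 intervals: pre-treatment groups received a total of 50 or 200 mg/kg starting before infection; post-treatment groups received a total of 39 or 156 mg/kg starting 6 h after infection. Vehicle was ddH₂O. At 90 h post-infection, liver or kidney was homogenized in PBS/0.01% Triton X-100 and plated on TSA for CFU.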

Series [9] concerns the target Voltage-gated inwardly rectifying potassium channel KCNH2 (Homo sapiens, UniProt Q12809). As to the kind of experiment: Inhibition of human ERG expressed in CHO cells at holding potential of -80 mV by whole cell Qpatch assay. Type of series: cell-based. A general note: The patch-clamp technique gives a direct electrical read-out from membranes.
In series [10] the target is T1, 4,4'-diapophytoene desaturase (4,4'-diaponeurosporene-forming) (Staphylococcus aureus (strain Newman)). The series is described as follows: Inhibition of CrtN in methicillin-resistant Staphylococcus aureus USA400 MW2 assessed as bacterial survival after 6 hrs by human whole blood killing assay (reference value: 23.33%). A digest of the protocol:
as §1

In series [11] the test system is Staphylococcus aureus. As to the kind of experiment: Growth inhibition of methicillin-resistant Staphylococcus aureus USA300 LAC at 0.2 mM incubated for overnight. The format is functional, organism-based. The procedure, abridged:
as §2

Series [12] relates to Staphylococcus aureus. As to the kind of experiment: Inhibition of pigmentation in vancomycin-intermediate methicillin-resistant Staphylococcus aureus Mu50 after 48 hrs by spectrophotometric method. The format is functional, organism-based. The following applies: Mu50, 48 h. The procedure, abridged: (§4)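 Bacteria grown in 4 mL TSB for 48 h at 37 °C with compound serially diluted from DMSO, in duplicate; DMSO vehicle control and non-pigmented CrtN mutant as reference. Cells from 3 mL of culture washed twice with 0.01 M PBS and pigment extracted into methanol. Absorbance read at 450 nm; IC50 fitted from the concentration series.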

Series [13] relates to Staphylococcus aureus. The series is described as follows: Inhibition of pigmentation in methicillin-resistant Staphylococcus aureus USA400 MW2 after 48 hrs by spectrophotometric method. The format is functional, organism-based. To be noted: USA400 MW2, 48 h. The procedure, abridged:
as §4

Another series concerns HEK-293T. The series is described as follows: Cytotoxicity against HEK293T cells assessed as reduction in cell viability after 72 hrs by CCK-8 assay. Type of series: functional. To be noted: Homo sapiens. A digest of the protocol:
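HepG2 or HEK-293T cells were seeded at 5000 per well and grown 24 h at 37 °C, 5% CO₂. Cells were then exposed to compound for 72 h; compound came from DMSO, diluted in medium to final DMSO <0.4%, with a DMSO-matched vehicle control. Viability was read by 10% CCK-8 for 1 h, absorbance 450 nm, in triplicate.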

Series [14] in a line: Solubility of the compound in water by UV analysis. Type of series: physicochemical.
Series [15] has as its system Staphylococcus aureus. As to the kind of experiment: Antibacterial activity against wild type Staphylococcus aureus Newman infected in BALB/c mouse assessed as decrease in bacterial load in mouse liver at 0.1 mg, ip bid administered 4.5 days after 6 hrs bacterial infection measured after 90 hrs relative to control. Type of series: functional. The procedure, abridged:
as §3

Activity calls are given as the source filed them. No cut-off for these calls is given here.

A word on the IC50: it is the concentration at which inhibition is half-maximal. In general, CC50 refers to the concentration at which the toxic effect on the cells reaches its halfway point. For orientation: solubility means how much of the substance goes into solution per volume.

Voltage-gated inwardly rectifying potassium channel KCNH2, sequence (Q12809 whole entry): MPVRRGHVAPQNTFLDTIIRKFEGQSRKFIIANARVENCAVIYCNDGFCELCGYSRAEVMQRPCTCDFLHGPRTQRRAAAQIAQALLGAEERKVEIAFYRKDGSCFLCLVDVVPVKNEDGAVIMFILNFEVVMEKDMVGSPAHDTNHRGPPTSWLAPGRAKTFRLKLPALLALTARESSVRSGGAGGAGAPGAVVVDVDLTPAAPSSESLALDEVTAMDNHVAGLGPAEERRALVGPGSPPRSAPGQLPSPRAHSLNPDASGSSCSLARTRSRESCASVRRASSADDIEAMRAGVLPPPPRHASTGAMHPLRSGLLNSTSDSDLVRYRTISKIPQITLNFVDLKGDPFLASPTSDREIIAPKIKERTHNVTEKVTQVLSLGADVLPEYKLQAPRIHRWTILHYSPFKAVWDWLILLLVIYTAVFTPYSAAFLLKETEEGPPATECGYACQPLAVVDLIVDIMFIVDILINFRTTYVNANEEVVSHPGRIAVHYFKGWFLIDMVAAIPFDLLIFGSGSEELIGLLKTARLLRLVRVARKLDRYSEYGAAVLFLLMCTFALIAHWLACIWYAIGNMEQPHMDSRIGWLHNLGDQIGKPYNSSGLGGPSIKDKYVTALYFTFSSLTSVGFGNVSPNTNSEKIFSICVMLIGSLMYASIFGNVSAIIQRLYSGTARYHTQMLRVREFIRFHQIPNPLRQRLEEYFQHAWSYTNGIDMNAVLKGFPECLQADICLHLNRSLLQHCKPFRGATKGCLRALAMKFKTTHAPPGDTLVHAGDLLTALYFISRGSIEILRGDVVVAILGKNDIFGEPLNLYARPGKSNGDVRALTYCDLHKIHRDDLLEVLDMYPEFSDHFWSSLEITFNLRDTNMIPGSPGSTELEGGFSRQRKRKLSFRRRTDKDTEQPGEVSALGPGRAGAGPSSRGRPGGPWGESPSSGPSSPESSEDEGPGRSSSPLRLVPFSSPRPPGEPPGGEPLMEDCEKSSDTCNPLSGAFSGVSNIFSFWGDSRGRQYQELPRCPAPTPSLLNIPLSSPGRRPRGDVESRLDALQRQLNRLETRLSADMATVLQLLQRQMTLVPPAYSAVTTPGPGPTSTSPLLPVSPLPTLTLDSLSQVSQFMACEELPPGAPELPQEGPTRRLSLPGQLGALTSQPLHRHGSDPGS

As for `CN(C/C=C/C=C/c1ccc(C(F)(F)F)cc1F)Cc1ccc2c(c1)OCO2.Cl`, the Survival in [1] stood at 2.67%; in series [4], 0.28%; in series [6] it was 2%; in series [10], 0.93%. In addition, the IC50 in series [2] amounted to 408 nM; in the series on Staphylococcus aureus [3] it was 4.02 nM; in series [9] it was 14 µM; in the series on Staphylococcus aureus [12], 2.5 nM; with Staphylococcus aureus [13], 7.6 nM. Besides, the “growth inhibition (GI)” value with Staphylococcus aureus [5], with Staphylococcus aureus [7] and with Staphylococcus aureus [11] was “inactive” throughout. Moreover, the Activity is on record as 1.9 deltalog10CFU in the series on Staphylococcus aureus [8] and 1.53 deltalog10CFU in the series with Staphylococcus aureus [15]. Further, the CC50 with HEK-293T was 92.6 µM. In [14], this compound showed a solubility of 8690 µg/mL.

For the origin of these results see ChEMBL document CHEMBL4145474, “Discovery of novel piperonyl derivatives as diapophytoene desaturase inhibitors for the treatment of methicillin-, vancomycin- and linezolid-resistant Staphylococcus aureus infections” (Eur J Med Chem, 2018).
